According to ChEMBL document CHEMBL4334458, “Design, synthesis and antibacterial evaluation of novel 15-membered 11a-azahomoclarithromycin derivatives with the 1, 2, 3-triazole side chain” (Eur J Med Chem, 2019):
In brackets after ≈: the same amount, converted by molar mass.

Legend:
Format in all cases: functional
Staphylococcus aureus [1] = test: Antibacterial activity against erythromycin-susceptible Staphylococcus aureus ATCC 25923 incubated for 24 hrs by broth dilution method; conditions: ATCC 25923, 24 h
Summary of the method: (§1)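 CLSI broth microdilution in cation-adjusted Mueller-Hinton broth. Twofold dilutions spanned 0.25–128 or 0.5–256 µg/mL, with CAM and AZM as controls. Log-phase bacteria were added and incubated 24 h at 37 °C. MIC was read by turbidity as the concentration of the last clear well.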

Streptococcus pyogenes [2] = test: Antibacterial activity against erythromycin-susceptible Streptococcus pyogenes 1 clinical isolate incubated for 24 hrs by broth dilution method; summary of the method: as §1
Escherichia coli = test: Antibacterial activity against penicillin-susceptible Escherichia coli ATCC 25922 incubated for 24 hrs by broth dilution method; conditions: ATCC 25922, 24 h; summary of the method: as §1
Pseudomonas aeruginosa = test: Antibacterial activity against penicillin-susceptible Pseudomonas aeruginosa ATCC 27853 incubated for 24 hrs by broth dilution method; conditions: ATCC 27853, 24 h; summary of the method: as §1
Bacillus subtilis = test: Antibacterial activity against penicillin-susceptible Bacillus subtilis ATCC 9372 incubated for 24 hrs by broth dilution method; conditions: ATCC 9372, 24 h; summary of the method: as §1
Staphylococcus aureus [3] = test: Antibacterial activity against penicillin-resistant Staphylococcus aureus ATCC 31007 incubated for 24 hrs by broth dilution method; conditions: ATCC 31007, 24 h
Staphylococcus aureus [4] = test: Antibacterial activity against methicillin-resistant Staphylococcus aureus ATCC 43300 incubated for 24 hrs by broth dilution method; conditions: ATCC 43300, 24 h
Streptococcus pneumoniae [5] = test: Antibacterial activity against erythromycin-resistant Streptococcus pneumoniae B1 expressing the ermB incubated for 24 hrs by broth dilution method
Streptococcus pneumoniae [6] = test: Antibacterial activity against erythromycin-resistant Streptococcus pneumoniae AB11 expressing the ermB and mefA incubated for 24 hrs by broth dilution method
Streptococcus pyogenes [7] = test: Antibacterial activity against erythromycin-resistant Streptococcus pyogenes 2 clinical isolate incubated for 24 hrs by broth dilution method

Structure (SMILES) | MIC (Staphylococcus aureus [1]) [mg/L] | MIC (Streptococcus pyogenes [2]) [mg/L] | MIC (Escherichia coli) [mg/L] | MIC (Pseudomonas aeruginosa) [mg/L] | MIC (Bacillus subtilis) [mg/L] | MIC (Staphylococcus aureus [3]) [mg/L] | MIC (Staphylococcus aureus [4]) [mg/L] | MIC (Streptococcus pneumoniae [5]) [mg/L] | MIC (Streptococcus pneumoniae [6]) [mg/L] | MIC (Streptococcus pyogenes [7]) [mg/L]
CCCc1ccc(-n2cc(COC[C@H]3CN(C)C[C@@H](C)[C@@H](O)[C@H](C)C[C@@](C)(OC)[C@H](O[C@@H]4O[C@H](C)C[C@H](N(C)C)[C@H]4O)[C@@H](C)[C@H](O[C@H]4C[C@@](C)(OC)[C@@H](O)[C@H](C)O4)[C@@H](C)C(=O)O3)nn2)cc1 | 0.5 (≈ 0.535 µM) | 1 (≈ 1.07 µM) | 64 (≈ 68.5 µM) | 16 (≈ 17.1 µM) | 0.5 (≈ 0.535 µM) | 128 (≈ 137 µM) | 128 (≈ 137 µM) | 64 (≈ 68.5 µM) | 32 (≈ 34.3 µM) | 64 (≈ 68.5 µM)
COc1ccc(-c2cn(C[C@@H]3COC(=O)[C@H](C)[C@@H](O[C@H]4C[C@@](C)(OC)[C@@H](O)[C@H](C)O4)[C@H](C)[C@@H](O[C@@H]4O[C@H](C)C[C@H](N(C)C)[C@H]4O)[C@](C)(OC)C[C@@H](C)[C@H](O)[C@H](C)CN3C)nn2)cc1 | 64 (≈ 71.7 µM) | 4 (≈ 4.48 µM) | > 128 | > 128 | 32 (≈ 35.9 µM) | 32 (≈ 35.9 µM) | 128 (≈ 143 µM) | 128 (≈ 143 µM) | 128 (≈ 143 µM) | 128 (≈ 143 µM)
COc1ccc(-c2cn(C[C@H]3COC(=O)[C@H](C)[C@@H](O[C@H]4C[C@@](C)(OC)[C@@H](O)[C@H](C)O4)[C@H](C)[C@@H](O[C@@H]4O[C@H](C)C[C@H](N(C)C)[C@H]4O)[C@](C)(OC)C[C@@H](C)[C@H](O)[C@H](C)CN3C)nn2)cc1 | 64 (≈ 71.7 µM) | 4 (≈ 4.48 µM) | > 128 | > 128 | 32 (≈ 35.9 µM) | 256 (≈ 287 µM) | 256 (≈ 287 µM) | 256 (≈ 287 µM) | 64 (≈ 71.7 µM) | 256 (≈ 287 µM)
CO[C@]1(C)C[C@@H](C)[C@H](O)[C@H](C)CN(C)C[C@H](Cn2cc(-c3ccccc3)nn2)OC(=O)[C@H](C)[C@@H](O[C@H]2C[C@@](C)(OC)[C@@H](O)[C@H](C)O2)[C@H](C)[C@H]1O[C@@H]1O[C@H](C)C[C@H](N(C)C)[C@H]1O | 1 (≈ 1.16 µM) | 0.12 (≈ 0.139 µM) | 32 (≈ 37.1 µM) | 64 (≈ 74.2 µM) | 1 (≈ 1.16 µM) | 256 (≈ 297 µM) | 256 (≈ 297 µM) | 256 (≈ 297 µM) | 128 (≈ 148 µM) | 128 (≈ 148 µM)
CO[C@]1(C)C[C@@H](C)[C@H](O)[C@H](C)CN(C)C[C@@H](Cn2cc(-c3ccc(Cl)cc3)nn2)OC(=O)[C@H](C)[C@@H](O[C@H]2C[C@@](C)(OC)[C@@H](O)[C@H](C)O2)[C@H](C)[C@H]1O[C@@H]1O[C@H](C)C[C@H](N(C)C)[C@H]1O | 8 (≈ 8.92 µM) | 2 (≈ 2.23 µM) | 128 (≈ 143 µM) | > 128 | 16 (≈ 17.8 µM) | 64 (≈ 71.4 µM) | 64 (≈ 71.4 µM) | 64 (≈ 71.4 µM) | 64 (≈ 71.4 µM) | 32 (≈ 35.7 µM)
CO[C@]1(C)C[C@@H](C)[C@H](O)[C@H](C)CN(C)C[C@@H](COCc2cn(-c3cccc(C(F)(F)F)c3)nn2)OC(=O)[C@H](C)[C@@H](O[C@H]2C[C@@](C)(OC)[C@@H](O)[C@H](C)O2)[C@H](C)[C@H]1O[C@@H]1O[C@H](C)C[C@H](N(C)C)[C@H]1O | 8 (≈ 8.33 µM) | 4 (≈ 4.17 µM) | 128 (≈ 133 µM) | > 128 | 2 (≈ 2.08 µM) | 64 (≈ 66.7 µM) | 32 (≈ 33.3 µM) | 32 (≈ 33.3 µM) | 16 (≈ 16.7 µM) | 32 (≈ 33.3 µM)
CCc1ccc(-n2cc(COC[C@@H]3CN(C)C[C@@H](C)[C@@H](O)[C@H](C)C[C@@](C)(OC)[C@H](O[C@@H]4O[C@H](C)C[C@H](N(C)C)[C@H]4O)[C@@H](C)[C@H](O[C@H]4C[C@@](C)(OC)[C@@H](O)[C@H](C)O4)[C@@H](C)C(=O)O3)nn2)cc1 | 4 (≈ 4.35 µM) | 4 (≈ 4.35 µM) | 128 (≈ 139 µM) | 128 (≈ 139 µM) | 2 (≈ 2.17 µM) | 64 (≈ 69.6 µM) | 64 (≈ 69.6 µM) | 32 (≈ 34.8 µM) | 32 (≈ 34.8 µM) | 32 (≈ 34.8 µM)
CO[C@]1(C)C[C@@H](C)[C@H](O)[C@H](C)CN(C)C[C@H](Cn2cc(-c3ccc(Cl)cc3)nn2)OC(=O)[C@H](C)[C@@H](O[C@H]2C[C@@](C)(OC)[C@@H](O)[C@H](C)O2)[C@H](C)[C@H]1O[C@@H]1O[C@H](C)C[C@H](N(C)C)[C@H]1O | 2 (≈ 2.23 µM) | 0.12 (≈ 0.134 µM) | 32 (≈ 35.7 µM) | 64 (≈ 71.4 µM) | 1 (≈ 1.12 µM) | 128 (≈ 143 µM) | 128 (≈ 143 µM) | 128 (≈ 143 µM) | 128 (≈ 143 µM) | 64 (≈ 71.4 µM)
COc1ccc(-c2cn(C[C@H]3CN(C)C[C@@H](C)[C@@H](O)[C@H](C)C[C@@](C)(OC)[C@H](O[C@@H]4O[C@H](C)C[C@H](N(C)C)[C@H]4O)[C@@H](C)[C@H](O[C@H]4C[C@@](C)(OC)[C@@H](O)[C@H](C)O4)[C@@H](C)C(=O)O3)nn2)cc1 | 1 (≈ 1.12 µM) | 0.12 (≈ 0.135 µM) | 32 (≈ 35.9 µM) | 64 (≈ 71.7 µM) | 1 (≈ 1.12 µM) | > 256 | > 256 | > 256 | 256 (≈ 287 µM) | 128 (≈ 143 µM)
CO[C@]1(C)C[C@@H](C)[C@H](O)[C@H](C)CN(C)C[C@H](COCc2cn(-c3ccc(OC(F)(F)F)cc3)nn2)OC(=O)[C@H](C)[C@@H](O[C@H]2C[C@@](C)(OC)[C@@H](O)[C@H](C)O2)[C@H](C)[C@H]1O[C@@H]1O[C@H](C)C[C@H](N(C)C)[C@H]1O | 2 (≈ 2.05 µM) | 2 (≈ 2.05 µM) | 64 (≈ 65.6 µM) | 16 (≈ 16.4 µM) | 1 (≈ 1.02 µM) | 128 (≈ 131 µM) | 128 (≈ 131 µM) | 128 (≈ 131 µM) | 32 (≈ 32.8 µM) | 32 (≈ 32.8 µM)
CO[C@]1(C)C[C@@H](C)[C@H](O)[C@H](C)CN(C)C[C@@H](COCc2cn(-c3ccc(OC(F)(F)F)cc3)nn2)OC(=O)[C@H](C)[C@@H](O[C@H]2C[C@@](C)(OC)[C@@H](O)[C@H](C)O2)[C@H](C)[C@H]1O[C@@H]1O[C@H](C)C[C@H](N(C)C)[C@H]1O | 4 (≈ 4.1 µM) | 4 (≈ 4.1 µM) | 128 (≈ 131 µM) | > 128 | 2 (≈ 2.05 µM) | 64 (≈ 65.6 µM) | 32 (≈ 32.8 µM) | 32 (≈ 32.8 µM) | 16 (≈ 16.4 µM) | 32 (≈ 32.8 µM)
CO[C@]1(C)C[C@@H](C)[C@H](O)[C@H](C)CN(C)C[C@H](Cn2cc(-c3ccc(F)cc3)nn2)OC(=O)[C@H](C)[C@@H](O[C@H]2C[C@@](C)(OC)[C@@H](O)[C@H](C)O2)[C@H](C)[C@H]1O[C@@H]1O[C@H](C)C[C@H](N(C)C)[C@H]1O | 2 (≈ 2.27 µM) | 0.25 (≈ 0.284 µM) | 32 (≈ 36.4 µM) | 64 (≈ 72.7 µM) | 2 (≈ 2.27 µM) | 256 (≈ 291 µM) | 256 (≈ 291 µM) | 256 (≈ 291 µM) | 256 (≈ 291 µM) | 64 (≈ 72.7 µM)
CO[C@]1(C)C[C@@H](C)[C@H](O)[C@H](C)CN(C)C[C@@H](COCc2cn(-c3ccc(SC)cc3)nn2)OC(=O)[C@H](C)[C@@H](O[C@H]2C[C@@](C)(OC)[C@@H](O)[C@H](C)O2)[C@H](C)[C@H]1O[C@@H]1O[C@H](C)C[C@H](N(C)C)[C@H]1O | 4 (≈ 4.26 µM) | 4 (≈ 4.26 µM) | 128 (≈ 136 µM) | 128 (≈ 136 µM) | 2 (≈ 2.13 µM) | 128 (≈ 136 µM) | 64 (≈ 68.2 µM) | 64 (≈ 68.2 µM) | 32 (≈ 34.1 µM) | 32 (≈ 34.1 µM)
CO[C@]1(C)C[C@@H](C)[C@H](O)[C@H](C)CN(C)C[C@@H](Cn2cc(-c3ccccn3)nn2)OC(=O)[C@H](C)[C@@H](O[C@H]2C[C@@](C)(OC)[C@@H](O)[C@H](C)O2)[C@H](C)[C@H]1O[C@@H]1O[C@H](C)C[C@H](N(C)C)[C@H]1O | 2 (≈ 2.32 µM) | 1 (≈ 1.16 µM) | 128 (≈ 148 µM) | 64 (≈ 74.2 µM) | 4 (≈ 4.63 µM) | > 256 | > 256 | 128 (≈ 148 µM) | 128 (≈ 148 µM) | 128 (≈ 148 µM)
CO[C@]1(C)C[C@@H](C)[C@H](O)[C@H](C)CN(C)C[C@H](COCc2cn(-c3ccc(C(C)C)cc3)nn2)OC(=O)[C@H](C)[C@@H](O[C@H]2C[C@@](C)(OC)[C@@H](O)[C@H](C)O2)[C@H](C)[C@H]1O[C@@H]1O[C@H](C)C[C@H](N(C)C)[C@H]1O | 1 (≈ 1.07 µM) | 1 (≈ 1.07 µM) | 64 (≈ 68.5 µM) | 16 (≈ 17.1 µM) | 0.5 (≈ 0.535 µM) | 128 (≈ 137 µM) | 64 (≈ 68.5 µM) | 64 (≈ 68.5 µM) | 32 (≈ 34.3 µM) | 32 (≈ 34.3 µM)
CCCCc1ccc(-c2cn(C[C@H]3CN(C)C[C@@H](C)[C@@H](O)[C@H](C)C[C@@](C)(OC)[C@H](O[C@@H]4O[C@H](C)C[C@H](N(C)C)[C@H]4O)[C@@H](C)[C@H](O[C@H]4C[C@@](C)(OC)[C@@H](O)[C@H](C)O4)[C@@H](C)C(=O)O3)nn2)cc1 | 1 (≈ 1.09 µM) | 0.06 (≈ 0.0653 µM) | 128 (≈ 139 µM) | 64 (≈ 69.7 µM) | 1 (≈ 1.09 µM) | 32 (≈ 34.8 µM) | 16 (≈ 17.4 µM) | 16 (≈ 17.4 µM) | 32 (≈ 34.8 µM) | 16 (≈ 17.4 µM)
COc1ccc(-c2cn(C[C@@H]3CN(C)C[C@@H](C)[C@@H](O)[C@H](C)C[C@@](C)(OC)[C@H](O[C@@H]4O[C@H](C)C[C@H](N(C)C)[C@H]4O)[C@@H](C)[C@H](O[C@H]4C[C@@](C)(OC)[C@@H](O)[C@H](C)O4)[C@@H](C)C(=O)O3)nn2)cc1 | 32 (≈ 35.9 µM) | 4 (≈ 4.48 µM) | > 128 | > 128 | 64 (≈ 71.7 µM) | 256 (≈ 287 µM) | 256 (≈ 287 µM) | 256 (≈ 287 µM) | 128 (≈ 143 µM) | 64 (≈ 71.7 µM)
